According to ChEMBL document CHEMBL2040730, “Synthesis of berbamine acetyl glycosides and evaluation of antitumor activity” (Eur J Med Chem, 2012):

Tests used:
Assay type in all cases: functional, cell-based
[1] = test system: A549; experiment: Cytotoxicity against human A549 cells after 2 days by MTT assay
Procedure, shortened: (§1)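 Cells were seeded at 5 × 10³ per well and exposed to eight compound concentrations (50, 25, 12.5, 6.25, 3.13, 1.56, 0.78, 0.39), with positive and blank controls. Incubation was 2 days at 37 °C and 5% CO₂. MTT (5 mg/mL stock) was then added for 4 h. After the supernatant was removed, formazan was dissolved in DMSO for 20 min at room temperature. OD was read at 570 nm, and viability was expressed as % of compound-free medium controls.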

[2] = test system: L1210; experiment: Cytotoxicity against mouse L1210 cells after 2 days by MTT assay; procedure, shortened: as §1
[3] = test system: K562; experiment: Cytotoxicity against human K562 cells after 2 days by MTT assay; procedure, shortened: as §1

| Compound | IC50 ([1]; Homo sapiens, A549, 48 h) [µM] | IC50 ([2]; Mus musculus, L1210, 48 h) [µM] | IC50 ([3]; Homo sapiens, K562, 48 h) [µM] | IC50 ([1]; a549) [µM] | IC50 ([2]; l1210) [µM] | IC50 ([3]; k562) [µM] |
| --- | --- | --- | --- | --- | --- | --- |
| COc1cc2c3cc1Oc1c(OC)c(OC)cc4c1[C@@H](Cc1ccc(O)c(c1)Oc1ccc(cc1)C[C@@H]3N(C)CC2)N(C)CC4 | 39.7 | 2.73 | 4 | – | – | – |
| COc1cc2c3cc1Oc1c(OC)c(OC)cc4c1[C@@H](Cc1ccc(O[C@@H]5O[C@H](COC(C)=O)[C@@H](O[C@@H]6O[C@H](COC(C)=O)[C@@H](OC(C)=O)[C@H](OC(C)=O)[C@H]6OC(C)=O)[C@H](OC(C)=O)[C@H]5OC(C)=O)c(c1)Oc1ccc(cc1)C[C@@H]3N(C)CC2)N(C)CC4 [listing 1 of 2 here] | – | – | – | ≥ 50 | 1.85 | ≥ 50 |
| COc1cc2c3cc1Oc1c(OC)c(OC)cc4c1[C@@H](Cc1ccc(O[C@@H]5O[C@H](COC(C)=O)[C@H](OC(C)=O)[C@H](OC(C)=O)[C@H]5OC(C)=O)c(c1)Oc1ccc(cc1)C[C@@H]3N(C)CC2)N(C)CC4 | 43 | 2.17 | 2.03 | – | – | – |
| COc1cc2c3cc1Oc1c(OC)c(OC)cc4c1[C@@H](Cc1ccc(O[C@@H]5O[C@H](COC(C)=O)[C@@H](O[C@@H]6O[C@H](COC(C)=O)[C@@H](OC(C)=O)[C@H](OC(C)=O)[C@H]6OC(C)=O)[C@H](OC(C)=O)[C@H]5OC(C)=O)c(c1)Oc1ccc(cc1)C[C@@H]3N(C)CC2)N(C)CC4 [listing 2 of 2 here] | 27.8 | – | – | – | 0.3 | 2.23 |
| COc1cc2c3cc1Oc1c(OC)c(OC)cc4c1[C@@H](Cc1ccc(O[C@@H]5O[C@H](COC(C)=O)[C@@H](OC(C)=O)[C@H](OC(C)=O)[C@H]5OC(C)=O)c(c1)Oc1ccc(cc1)C[C@@H]3N(C)CC2)N(C)CC4 | 29.5 | 0.57 | 1.96 | – | – | – |
| COc1cc2c3cc1Oc1c(OC)c(OC)cc4c1[C@@H](Cc1ccc(O[C@@H]5O[C@H](CO)[C@@H](O[C@@H]6O[C@H](CO)[C@@H](O)[C@H](O)[C@H]6O)[C@H](O)[C@H]5O)c(c1)Oc1ccc(cc1)C[C@@H]3N(C)CC2)N(C)CC4 | ≥ 50 | 10.6 | ≥ 50 | – | – | – |
| COc1cc2c3cc1Oc1c(OC)c(OC)cc4c1[C@@H](Cc1ccc(O[C@@H]5O[C@H](COC(C)=O)[C@@H](O[C@@H]6O[C@H](COC(C)=O)[C@H](OC(C)=O)[C@H](OC(C)=O)[C@H]6OC(C)=O)[C@H](OC(C)=O)[C@H]5OC(C)=O)c(c1)Oc1ccc(cc1)C[C@@H]3N(C)CC2)N(C)CC4 | ≥ 50 | 2.03 | 3.56 | – | – | – |
| COc1cc2c3cc1Oc1c(OC)c(OC)cc4c1[C@@H](Cc1ccc(O[C@H]5O[C@@H](COC(C)=O)[C@H](OC(C)=O)[C@@H](OC(C)=O)[C@@H]5OC(C)=O)c(c1)Oc1ccc(cc1)C[C@@H]3N(C)CC2)N(C)CC4 | ≥ 50 | 2.74 | ≥ 50 | – | – | – |
| COc1cc2c3cc1Oc1c(OC)c(OC)cc4c1[C@@H](Cc1ccc(O[C@@H]5OC[C@@H](OC(C)=O)[C@H](OC(C)=O)[C@H]5OC(C)=O)c(c1)Oc1ccc(cc1)C[C@@H]3N(C)CC2)N(C)CC4 | ≥ 50 | 1.27 | 1.55 | – | – | – |
